Laboratory results: ChEMBL document CHEMBL3585293, “Design, antiviral and cytostatic properties of isoxazolidine-containing amonafide analogues” (Bioorg Med Chem, 2015)
Activity calls are given as the source filed them. No cut-off for these calls is given here.

What was measured:
[1] = Cytotoxicity against HEL cells assessed as alternation of cell morphology by microscopic analysis; assay type: cell-based; conditions: human
[2] = test system: MDCK; assay: Cytotoxicity against MDCK cells assessed cell viability by MTS assay; assay type: cell-based, Canis lupus familiaris; conditions: dog
Outline: (§1)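 Cells were exposed to a range of compound concentrations. Viability was measured by the colorimetric formazan-based MTS assay.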

[3] = test system: Cytomegalovirus; assay: Antiviral activity against Cytomegalovirus Davis infected in HEL cells assessed as reduction of virus-induced cytopathogenicity; assay type: functional, organism-based; conditions: Human betaherpesvirus 5, Davis
[4] = test system: CCRF-CEM; assay: Cytotoxicity against human CEM cells assessed as inhibition of cell proliferation; assay type: functional, cell-based
[5] = Cytotoxicity against CRFK cells assessed cell viability by MTS assay; assay type: cell-based, Felis catus; conditions: cat; outline: as §1
[6] = test system: Human alphaherpesvirus 3; assay: Antiviral activity against Varicella-zoster virus expressing thymidine kinase infected in HEL cells assessed as reduction of virus-induced plaque formation; assay type: functional, organism-based; conditions: Human alphaherpesvirus 3, HEL
Outline: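 Plaque-reduction assay in HEL cells. TK+ VZV strains were Oka and YS; TK- strains were 07-1 and YS-R. Virus input was 100 PFU, with graded compound concentrations. Plaques were counted once formation was complete in untreated infected controls. […] Two independent experiments were run.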

[7] = test system: Human alphaherpesvirus 3; assay: Antiviral activity against thymidine kinase-deficient Varicella-zoster virus infected in HEL cells assessed as reduction of virus-induced plaque formation; assay type: functional, organism-based; conditions: Human alphaherpesvirus 3, HEL
Outline: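 Plaque-reduction assay in HEL cells. TK+ VZV strains were Oka and YS; TK- strains were 07-1 and YS-R. Virus input was 100 PFU, with graded compound concentrations. Plaques were counted once formation was complete in untreated infected controls. Two independent experiments were run.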

[8] = test system: HeLa; assay: Cytotoxicity against human HeLa cells assessed as inhibition of cell proliferation; assay type: functional, cell-based
[9] = test system: L1210; assay: Cytotoxicity against mouse L1210 cells assessed as inhibition of cell proliferation; assay type: functional, cell-based
[10] = test system: Cytomegalovirus; assay: Antiviral activity against Cytomegalovirus AD-169 infected in HEL cells assessed as reduction of virus-induced cytopathogenicity; assay type: functional, organism-based; conditions: Human betaherpesvirus 5, AD-169, HEL
[11] = test system: Human respirovirus 3; assay: Antiviral activity against Parainfluenza virus 3 infected in African green monkey Vero cells assessed as reduction of virus-induced cytopathogenicity; assay type: functional, organism-based
Outline: (§2)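 Confluent monolayers were infected with 100 CCID50 of virus (1 CCID50 infects 50% of cultures) or 20 PFU. The cultures were then incubated with varying test compound concentrations. Cytopathicity was scored once it was complete in untreated infected controls.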

[12] = test system: Felid alphaherpesvirus 1; assay: Antiviral activity against Feline herpesvirus infected in CRFK cells assessed as reduction of virus-induced cytopathogenicity; assay type: functional, organism-based; outline: as §2
[13] = test system: Human adenovirus 2; assay: Antiviral activity against Human adenovirus 2 infected in HEL cells assessed as reduction of virus-induced cytopathogenicity; assay type: functional, organism-based; outline: as §2
[14] = test system: Reovirus sp.; assay: Antiviral activity against Reovirus infected in African green monkey Vero cells assessed as reduction of virus-induced cytopathogenicity; assay type: functional, organism-based; outline: as §2
[15] = test system: Influenza A virus; assay: Antiviral activity against Influenza A virus (A/PR/8/34(H1N1)) infected in MDCK cells assessed as reduction of virus-induced cytopathogenicity; assay type: functional, organism-based; conditions: A/Puerto Rico/8/1934(H1N1)
Outline: (§3)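 MDCK cells, grown confluent in 96-well plates, were infected with influenza A/PR/8 (H1N1), A/HK/7/87 (H3N2) or B/HK/5/72 at 100 CCID50 or 20 PFU and exposed to varying compound concentrations. Cytopathic effect was recorded when it reached completion in untreated virus controls. EC50 is the concentration that halves virus-induced cytopathicity.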

[16] = test system: Feline coronavirus; assay: Antiviral activity against Feline coronavirus infected in CRFK cells assessed as reduction of virus-induced cytopathogenicity; assay type: functional, organism-based; outline: as §2
[17] = test system: Respiratory syncytial virus; assay: Antiviral activity against Respiratory syncytial virus infected in human Hela cells assessed as reduction of virus-induced cytopathogenicity; assay type: functional, organism-based; outline: as §2
[18] = test system: Influenza B virus; assay: Antiviral activity against Influenza B virus (B/HK/5/72) infected in MDCK cells assessed as reduction of virus-induced cytopathogenicity; assay type: functional, cell-based; conditions: B/Hong Kong/05/1972; outline: as §3
[19] = test system: Influenza A virus H3N2; assay: Antiviral activity against Influenza A virus H3N2 infected in MDCK cells assessed as reduction of virus-induced cytopathogenicity; assay type: functional, organism-based; outline: as §3
[20] = test system: Vesicular stomatitis virus; assay: Antiviral activity against Vesicular stomatitis virus infected in human HeLa cells assessed as reduction of virus-induced cytopathogenicity; assay type: functional, organism-based
Outline: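 Confluent Vero (Coxsackie B4) or HeLa (vesicular stomatitis virus) monolayers in 96-well plates were inoculated with 100 CCID50 virus or 20 PFU and incubated with varying compound concentrations. Cytopathicity was scored once complete in untreated infected controls. […] Two separate experiments were run.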

[21] = test system: Sindbis virus; assay: Antiviral activity against Sindbis virus infected in African green monkey Vero cells assessed as reduction of virus-induced cytopathogenicity; assay type: functional, organism-based; outline: as §2
[22] = test system: Human alphaherpesvirus 1; assay: Antiviral activity against thymidine kinase-deficient acyclovir-resistant Herpes simplex virus 1 KOS infected in HEL cells assessed as reduction of virus-induced cytopathogenicity; assay type: functional, organism-based; conditions: Human alphaherpesvirus 1, KOS

| Structure (SMILES) | MCC [1] | EC50 [3] | IC50 [4] | EC50 [6] | EC50 [7] | IC50 [8] | IC50 [9] | EC50 [10] | Activity [11] | Activity [12] | Activity [13] | Activity [14] | Activity [15] | Activity [16] | Activity [17] | Activity [18] | Activity [19] | Activity [20] | Activity [21] | other results |
| --- | --- | --- | --- | --- | --- | --- | --- | --- | --- | --- | --- | --- | --- | --- | --- | --- | --- | --- | --- | --- |
| CCCN1C(=O)c2cccc3cc(NC(=O)[C@H]4C[C@@H](P(=O)(OCC)OCC)N(C)O4)cc(c23)C1=O (racemic) | > 100 µM | 45 µM | 47 µM | 20 µM | 38 µM | 70 µM | 76 µM | 45 µM |  |  |  |  |  |  |  |  |  |  |  | CC50 [2]: > 100 µM; CC50 [5]: > 100 µM |
| CCCN1C(=O)c2cccc3cc(NC(=O)[C@@H]4C[C@@H](P(=O)(OCC)OCC)N(C)O4)cc(c23)C1=O (racemic) | > 100 µM | 45 µM | 28 µM | 28 µM | 40 µM | 74 µM | 41 µM | > 20 µM |  |  |  |  |  |  |  |  |  |  |  | CC50 [2]: 46.2 µM |
| CCCCN1C(=O)c2cccc3cc(NC(=O)[C@H]4C[C@@H](P(=O)(OCC)OCC)N(C)O4)cc(c23)C1=O (racemic) | ≥ 100 µM | > 20 µM | 19 µM | 20 µM | 38 µM |  | 28 µM | > 20 µM |  |  |  |  |  |  |  |  |  |  |  |  |
| CCCCN1C(=O)c2cccc3cc(NC(=O)[C@@H]4C[C@@H](P(=O)(OCC)OCC)N(C)O4)cc(c23)C1=O (racemic) | ≥ 100 µM | > 20 µM | 25 µM | 28 µM | 40 µM | 78 µM | 85 µM | > 20 µM |  |  |  |  |  |  |  |  |  |  |  | CC50 [2]: > 100 µM; CC50 [5]: > 100 µM |
| CCOP(=O)(OCC)[C@@H]1C[C@H](C(=O)Nc2cc3c4c(cccc4c2)C(=O)N(CC(C)C)C3=O)ON1C (racemic) | > 100 µM | 45 µM | 26 µM |  |  | 49 µM | 73 µM | 45 µM |  |  |  |  |  |  |  |  |  |  |  | CC50 [2]: 51.8 µM; CC50 [5]: > 100 µM |
| CCOP(=O)(OCC)[C@@H]1C[C@H](C(=O)Nc2cc3c4c(cccc4c2)C(=O)N(CCN(CC)CC)C3=O)ON1C (racemic) | > 100 µM | ≥ 100 µM | 23 µM | > 20 µM | 36 µM | 7.3 µM | 16 µM | 100 µM |  |  |  |  |  |  |  |  |  |  |  | CC50 [5]: > 100 µM |
| CCOP(=O)(OCC)[C@@H]1C[C@@H](C(=O)Nc2cc3c4c(cccc4c2)C(=O)N(CCN(CC)CC)C3=O)ON1C (racemic) | ≥ 100 µM | 49 µM | 21 µM | > 20 µM | > 20 µM | 13 µM | 11 µM | 55 µM |  |  |  |  |  |  |  |  |  |  |  | CC50 [2]: > 100 µM |
| CCOP(=O)(OCC)[C@@H]1C[C@@H](C(=O)Nc2cc3c4c(cccc4c2)C(=O)N(CC(C)C)C3=O)ON1C (relative stereo) | > 100 µM | > 100 µM | 48 µM | > 100 µM | > 100 µM | 56 µM | 72 µM | > 100 µM |  |  |  |  |  |  |  |  |  |  |  | CC50 [2]: > 100 µM |
| CCOP(=O)(OCC)[C@@H]1C[C@@H](CN2C(=O)c3cccc4cc(N)cc(c34)C2=O)ON1C (relative stereo) |  |  |  |  |  |  |  |  | inactive | inactive | inactive | inactive | inactive | inactive | inactive | inactive | inactive | inactive | inactive |  |
| CCOP(=O)(OCC)[C@@H]1C[C@@H](CN2C(=O)c3cccc4cc(NC(C)=O)cc(c34)C2=O)ON1C (relative stereo) |  |  |  |  |  |  |  |  | inactive | inactive | inactive | inactive | inactive | inactive | inactive | inactive | inactive | inactive | inactive |  |
| CCOP(=O)(OCC)[C@@H]1C[C@@H](CN2C(=O)c3cccc4cc([N+](=O)[O-])cc(c34)C2=O)ON1C (relative stereo) |  |  |  |  |  |  |  |  | inactive | inactive | inactive | inactive | inactive | inactive | inactive | inactive | inactive | inactive | inactive |  |
| CCOP(=O)(OCC)[C@@H]1C[C@@H](CN2C(=O)c3cccc4cccc(c34)C2=O)ON1C (relative stereo) |  |  |  |  |  |  |  |  | inactive | inactive | inactive | inactive | inactive | inactive | inactive | inactive | inactive | inactive | inactive |  |
| CCOP(=O)(OCC)[C@@H]1C[C@H](CN2C(=O)c3cccc4cc(N)cc(c34)C2=O)ON1C (relative stereo) |  |  |  |  |  |  |  |  | inactive | inactive | inactive | inactive | inactive | inactive | inactive | inactive | inactive | inactive | inactive |  |
| CCOP(=O)(OCC)[C@@H]1C[C@H](CN2C(=O)c3cccc4cc(NC(C)=O)cc(c34)C2=O)ON1C (relative stereo) |  |  |  |  |  |  |  |  | inactive | inactive | inactive | inactive | inactive | inactive | inactive | inactive | inactive | inactive | inactive |  |
| CCOP(=O)(OCC)[C@@H]1C[C@H](CN2C(=O)c3cccc4cc([N+](=O)[O-])cc(c34)C2=O)ON1C (relative stereo) |  |  |  |  |  |  |  |  | inactive | inactive | inactive | inactive | inactive | inactive | inactive | inactive | inactive | inactive | inactive |  |
| CCOP(=O)(OCC)[C@@H]1C[C@H](CN2C(=O)c3cccc4cccc(c34)C2=O)ON1C (relative stereo) |  |  |  |  |  |  |  |  | inactive | inactive | inactive | inactive | inactive | inactive | inactive | inactive | inactive | inactive | inactive |  |
| Nc1nc2c(ncn2COCCO)c(=O)[nH]1 [ACYCLOVIR] | > 250 µM |  |  |  |  |  |  |  |  |  |  |  |  |  |  |  |  |  |  |  |
| O=c1[nH]c(=O)n([C@H]2C[C@H](O)[C@@H](CO)O2)cc1/C=C/Br [BRIVUDINE] | > 250 µM |  |  | 0.029 µM | 1 µM |  |  |  |  |  |  |  |  |  |  |  |  |  |  | EC50 [22]: 2 µM |
| Nc1ccn(C[C@@H](CO)OCP(=O)(O)O)c(=O)n1 [CIDOFOVIR] | > 250 µM | 1.02 µM |  |  |  |  |  |  |  |  |  |  |  |  |  |  |  |  |  |  |
| O=c1[nH]cc(F)c(=O)[nH]1 [FLUOROURACIL] |  |  |  |  |  |  | 0.33 µM |  |  |  |  |  |  |  |  |  |  |  |  |  |
| Nc1nc2c(ncn2COC(CO)CO)c(=O)[nH]1 [GANCICLOVIR] | > 100 µM | 7.1 µM |  |  |  |  |  | 6.3 µM |  |  |  |  |  |  |  |  |  |  |  |  |
| COc1cccc(N2CCN(C3=Nc4c(F)cccc4[C@H](CC(=O)O)N3c3cc(C(F)(F)F)ccc3OC)CC2)c1 [LETERMOVIR] |  |  |  |  |  |  |  | 0.0046 µM |  |  |  |  |  |  |  |  |  |  |  |  |
